The text below walks through data of ChEMBL document CHEMBL3992505, “Optimization of substituted imidazobenzodiazepines as novel asthma treatments” (Eur J Med Chem, 2017).

Structures are written as SMILES. Where only a bound is given, the exact number is not on record here.

The test system of data set [1] is Liver. The data set is described as follows: Metabolic stability in mouse liver microsomes assessed as compound remaining at 10 uM after 1 hr by LC-MS/MS analysis. The class given is ADME, microsome. In outline: (§1)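 Compound stability was measured in human or mouse liver microsomes as percent remaining after 1 h. Data came from two independent experiments, each run in triplicate.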

Data set [2] in a line: (§2) Half life in mouse liver microsomes at 10 uM by LC-MS/MS analysis. Type of data set: ADME, microsome. The settings on record: liver microsomes.
Data set [3] is described as follows: Cytotoxicity in HEK293 cells after 48 hrs by Cell-titer Glo reagent based assay. As to conditions: human, read-out: LD50. In outline: (§3)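 Cells (HEK293, HepG2 or BEAS2B) exposed to compounds at a range of concentrations for 48 h; viability read by Cell-Titer Glo luminescence. Normalized to DMSO (negative) and 3-dibutylamino-1-(4-hexyl-phenyl)-propan-1-one at 150 μM final in DMSO (positive).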

A further data set concerns Mus musculus. The data set is described as follows: Neurotoxicity in Swiss Webster mouse assessed as induction of senorimotor impairment at 40 mg/kg, ip administered 10 mins prior to testing and measured for 3 mins at 10 to 60 mins after drug administration by rotarod method. Type of data set: toxicity, organism-based. The settings on record: in vivo. In outline:
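Swiss Webster mice, pre-trained at 15 rpm until they held on for 3 min at three consecutive sessions, were given a single i.p. dose of 40 mg/kg in 10% DMSO/40% propylene glycol/50% PBS. Rotarod at 15 rpm for 3 min at 10, 30 and 60 min after dosing. Falls before 3 min scored as fail, with time of fall recorded. N = 10, mean ± SEM. Vehicle and diazepam 5 mg/kg i.p. controls. Mice rested 2–3 days between doses.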

Data set [4] in a line: Half life in human liver microsomes at 10 uM by LC-MS/MS analysis. The class given is ADME, microsome.
For data set [5], the system named is Liver. The data set is described as follows: Metabolic stability in human liver microsomes assessed as compound remaining at 10 uM after 1 hr by LC-MS/MS analysis. The class given is ADME, microsome. In outline: as §1
Data set [6] in a line: Cytotoxicity in human HepG2 cells after 48 hrs by Cell-titer Glo reagent based assay. As to conditions: read-out: LD50. The method in brief: as §3
Data set [7] in a line: Cytotoxicity in human BEAS2B cells after 48 hrs by Cell-titer Glo reagent based assay. On the set-up: species or system BEAS-2B. The settings on record: read-out: LD50. The method in brief:
as §3

Data set [8] concerns Liver. The description is as §2. Type of data set: ADME, microsome. The settings on record: microsomes, 10 µM.

On to `[2H]C([2H])([2H])Oc1ccc2c(c1)C(=O)N1CCC[C@H]1c1c(C(=O)OCC(C)C)ncn1-2`, for which the values for the Stability in the data set with Liver [1] and in the data set with Liver [5] were 22.4% and 78.7%, respectively. Further, the half-life at 10 µM in [2] stood at 26.9 min; in data set [4] it was 201 min. In addition, the values for the CC50 at 48 h in data set [3], in data set [6] and in [7] were above 100 µM, above 200 µM and above 200 µM, respectively. In addition, the Activity result with Mus musculus is “Toxic”.

`COC(=O)c1ncn2c1[C@@H]1CCCN1C(=O)c1cc(OC)ccc1-2`: the Stability is reported as 70.3% in the data set on Liver [1] and 89.7% in the data set on Liver [5]. The half-life at 10 µM turned out to be 129 min in data set [2] and 666 min in data set [4]. Besides, the CC50 at 48 h in [3], in data set [6] and in data set [7] was above 400 µM each time.

Turning to `[2H]C([2H])([2H])Oc1ccc2c(c1)C(=O)N1CCC[C@H]1c1c(C(=O)OCC)ncn1-2`, the Stability in the data set on Liver [1] is given as 85.5%; in the data set on Liver [5], 92.8%. Also, the half-life at 10 µM stood at 351 min in [2] and 841 min in data set [4]. The CC50 at 48 h in [3], in [6] and in data set [7] was above 400 µM throughout.

For `CCNC(=O)c1ncn2c1[C@@H]1CCCN1C(=O)c1cc(OC)ccc1-2`, the results for the Stability in the data set on Liver [1] and in the data set on Liver [5] were 50.1% and 90.7%, respectively. In the data set on Liver [8], this compound yielded a t1/2 of 283 min. The CC50 at 48 h in data set [3], in data set [6] and in data set [7] was above 400 µM each time. The compound further registered a half-life at 10 µM in data set [4] of 733 min.

Turning to `[2H]C([2H])([2H])Oc1ccc2c(c1)C(=O)N1CCC[C@H]1c1c(C(=O)OC(C)(C)C)ncn1-2`, the Stability in the data set on Liver [1] stood at 17.6%; in the data set on Liver [5], 91.9%. For the same compound, the half-life at 10 µM in data set [2] turned out to be 25.7 min; in data set [4], 1010 min. The CC50 at 48 h in data set [3] is above 100 µM; in data set [6], above 400 µM; in data set [7] it was above 200 µM.

Turning to `CCOC(=O)c1ncn2c1[C@@H]1CCCN1C(=O)c1cc(OC)ccc1-2`, the results for the Stability in the data set with Liver [1] and with Liver [5] were 85.4% and 99.1%, respectively. This compound also gave a half-life at 10 µM in data set [2] of 318 min. Also, the CC50 at 48 h in [3], in data set [6] and in data set [7] was above 400 µM each time.

As for `[2H]C([2H])([2H])Oc1ccc2c(c1)C(=O)N1CCC[C@H]1c1c(C(=O)N(C)C)ncn1-2`, the Stability in the data set on Liver [1] amounted to 83.1%; in the data set with Liver [5], 96.3%. In addition, the values for the half-life at 10 µM in data set [2] and in [4] were 1480 min and 799 min, respectively. Besides, the CC50 at 48 h in data set [3], in data set [6] and in [7] was above 400 µM each time. Moreover, the Activity result with Mus musculus was “Non-Toxic”.

For the compound `[2H]C([2H])([2H])Oc1ccc2c(c1)C(=O)N1CCC[C@H]1c1c(C(=O)NC)ncn1-2`, the values for the Stability with Liver [1] and with Liver [5] were 56.8% and 94.9%, respectively. In addition, the half-life at 10 µM is 77.4 min in data set [2] and 1430 min in [4]. Also, the CC50 at 48 h is above 100 µM in data set [3], above 400 µM in data set [6] and above 400 µM in data set [7].

With `[2H]C([2H])([2H])Oc1ccc2c(c1)C(=O)N1CCC[C@H]1c1c(C(=O)O)ncn1-2`, the Stability with Liver [1] and in the data set on Liver [5] was 84.6% each time. The results for the half-life at 10 µM in data set [2] and in [4] were 283 min and 336 min, respectively. The CC50 at 48 h in data set [3], in data set [6] and in [7] was above 400 µM in each case. The Activity result with Mus musculus is “Non-Toxic”.

Consider `CNC(=O)c1ncn2c1[C@@H]1CCCN1C(=O)c1cc(OC)ccc1-2`, for which the Stability was 54.3% with Liver [1] and 93.8% in the data set with Liver [5]. Also, the half-life at 10 µM in data set [2] came out at 64.7 min; in [4], 976 min. Moreover, the CC50 at 48 h is above 100 µM in [3], above 400 µM in data set [6] and above 400 µM in [7]. Also, the Activity entry in the data set with Mus musculus is on record as “Toxic”.

Consider `[2H]C([2H])([2H])Oc1ccc2c(c1)C(=O)N1CCC[C@H]1c1c(C(=O)NC3CC3)ncn1-2`, for which the Stability in the data set with Liver [1] worked out at 94.1%; in the data set with Liver [5], 88.1%. The compound also displayed a t1/2 in the data set with Liver [8] of 17.7 min. Besides, the CC50 at 48 h in [3] is above 200 µM; in data set [6], above 400 µM; in data set [7] it was above 400 µM. The compound also displayed a half-life at 10 µM in [4] of 1800 min.

On to `[2H]C([2H])([2H])Oc1ccc2c(c1)C(=O)N1CCC[C@H]1c1c(C(=O)OC)ncn1-2`, for which the Stability in the data set on Liver [1] worked out at 85.9%; in the data set with Liver [5], 92.9%. In addition, the half-life at 10 µM was found to be 285 min in data set [2] and 979 min in [4]. The CC50 at 48 h in data set [3], in data set [6] and in data set [7] was above 400 µM in each case. For the same compound, in the data set with Mus musculus, the Activity result was “Toxic”.

Consider `COc1ccc2c(c1)C(=O)N1CCC[C@H]1c1c(C(=O)NC3CC3)ncn1-2`, for which the results for the Stability in the data set on Liver [1] and in the data set with Liver [5] were 91.3% and 79.9%, respectively. In the data set on Liver [8], this compound displayed a t1/2 of 13.3 min. The CC50 at 48 h was above 200 µM in data set [3], above 400 µM in [6] and above 400 µM in data set [7]. Moreover, the half-life at 10 µM in data set [4] was determined as 788 min.

In the case of `CC(C)(C)OC(=O)c1ncn2c1[C@@H]1CCCN1C(=O)c1cc(O)ccc1-2`, the Stability came out at 46.6% in the data set with Liver [1] and 90.6% in the data set on Liver [5]. Further, the half-life at 10 µM in data set [2] worked out at 57.6 min; in [4], 579 min. In addition, the CC50 at 48 h in [3], in data set [6] and in data set [7] was above 400 µM throughout.

As for `COc1ccc2c(c1)C(=O)N1CCC[C@H]1c1c(C(=O)NC(C)(C)C)ncn1-2`, the Stability amounted to 4.2% in the data set on Liver [1] and 92.8% in the data set on Liver [5]. This compound yielded a t1/2 with Liver [8] of 624 min. The CC50 at 48 h was above 200 µM in data set [3], above 400 µM in data set [6] and above 400 µM in [7]. In data set [4], the half-life at 10 µM turned out to be 194 min.

Take `[2H]C([2H])([2H])Oc1ccc2c(c1)C(=O)N1CCC[C@H]1c1c(C(=O)NCC)ncn1-2`: the Stability in the data set on Liver [1] is listed as 94.8%; with Liver [5], 93.5%. The results for the half-life at 10 µM in data set [2] and in [4] were 273 min and 1280 min, respectively. The CC50 at 48 h in data set [3], in [6] and in data set [7] was above 400 µM throughout. In the data set on Mus musculus, the Activity result was “Non-Toxic”.

In the case of `COc1ccc2c(c1)C(=O)N1CCC[C@H]1c1c(C(=O)O)ncn1-2`, the Stability turned out to be 52.9% with Liver [1] and 56.1% in the data set with Liver [5]. In addition, the half-life at 10 µM in data set [2] amounted to 73.4 min; in data set [4], 80.1 min. Further, the CC50 at 48 h in data set [3], in [6] and in [7] was above 400 µM throughout.

Turning to `CCOC(=O)c1ncn2c1[C@@H]1CCCN1C(=O)c1cc(O)ccc1-2`, the Stability in the data set on Liver [1] is recorded as 91.1%; in the data set with Liver [5], 91.7%. Further, the half-life at 10 µM in data set [2] turned out to be 540 min; in [4], 659 min. In addition, the CC50 at 48 h in data set [3], in data set [6] and in [7] was above 400 µM throughout. In addition, in the data set with Mus musculus, the Activity entry is listed as “Non-Toxic”.
